Assays:
[1] = molecular target: T1, Broad substrate specificity ATP-binding cassette transporter ABCG2 (Homo sapiens, UniProt Q9UNQ0); assay: Inhibition of human ABCG2 expressed in MDCK2 cells assessed as reduction in pheophorbide A efflux pre-incubated for 30 mins before pheophorbide A addition and measured for 120 mins by flow cytometry
T1 sequence (Q9UNQ0 whole entry): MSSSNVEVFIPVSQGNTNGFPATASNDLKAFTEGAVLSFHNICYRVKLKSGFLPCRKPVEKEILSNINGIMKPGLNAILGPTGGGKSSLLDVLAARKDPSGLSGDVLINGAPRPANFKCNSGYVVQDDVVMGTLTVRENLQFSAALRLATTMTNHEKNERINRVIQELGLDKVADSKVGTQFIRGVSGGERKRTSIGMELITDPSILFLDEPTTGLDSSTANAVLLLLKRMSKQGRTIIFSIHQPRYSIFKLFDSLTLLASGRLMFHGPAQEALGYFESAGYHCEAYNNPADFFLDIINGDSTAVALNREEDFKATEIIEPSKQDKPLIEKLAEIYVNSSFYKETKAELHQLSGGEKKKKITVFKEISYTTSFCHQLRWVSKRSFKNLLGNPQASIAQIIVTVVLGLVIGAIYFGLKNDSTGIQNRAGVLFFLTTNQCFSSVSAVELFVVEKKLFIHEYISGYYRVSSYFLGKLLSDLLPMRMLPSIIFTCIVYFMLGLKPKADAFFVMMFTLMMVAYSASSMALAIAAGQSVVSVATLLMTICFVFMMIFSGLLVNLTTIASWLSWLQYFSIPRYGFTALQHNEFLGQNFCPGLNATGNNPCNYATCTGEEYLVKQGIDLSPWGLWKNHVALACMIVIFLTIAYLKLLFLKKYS

ABCB1 = ABCB1 (Homo sapiens, UniProt P08183); assay: Inhibition of ABCB1 in human A2780/ADR cells assessed as reduction in calcein AM efflux at 10 uM pre-incubated for 30 mins before calcein AM addition and measured for 60 mins by microplate reader analysis relative to control; format: cell-based; details: probe calcein AM
Chain of ABCB1 (P08183 whole entry): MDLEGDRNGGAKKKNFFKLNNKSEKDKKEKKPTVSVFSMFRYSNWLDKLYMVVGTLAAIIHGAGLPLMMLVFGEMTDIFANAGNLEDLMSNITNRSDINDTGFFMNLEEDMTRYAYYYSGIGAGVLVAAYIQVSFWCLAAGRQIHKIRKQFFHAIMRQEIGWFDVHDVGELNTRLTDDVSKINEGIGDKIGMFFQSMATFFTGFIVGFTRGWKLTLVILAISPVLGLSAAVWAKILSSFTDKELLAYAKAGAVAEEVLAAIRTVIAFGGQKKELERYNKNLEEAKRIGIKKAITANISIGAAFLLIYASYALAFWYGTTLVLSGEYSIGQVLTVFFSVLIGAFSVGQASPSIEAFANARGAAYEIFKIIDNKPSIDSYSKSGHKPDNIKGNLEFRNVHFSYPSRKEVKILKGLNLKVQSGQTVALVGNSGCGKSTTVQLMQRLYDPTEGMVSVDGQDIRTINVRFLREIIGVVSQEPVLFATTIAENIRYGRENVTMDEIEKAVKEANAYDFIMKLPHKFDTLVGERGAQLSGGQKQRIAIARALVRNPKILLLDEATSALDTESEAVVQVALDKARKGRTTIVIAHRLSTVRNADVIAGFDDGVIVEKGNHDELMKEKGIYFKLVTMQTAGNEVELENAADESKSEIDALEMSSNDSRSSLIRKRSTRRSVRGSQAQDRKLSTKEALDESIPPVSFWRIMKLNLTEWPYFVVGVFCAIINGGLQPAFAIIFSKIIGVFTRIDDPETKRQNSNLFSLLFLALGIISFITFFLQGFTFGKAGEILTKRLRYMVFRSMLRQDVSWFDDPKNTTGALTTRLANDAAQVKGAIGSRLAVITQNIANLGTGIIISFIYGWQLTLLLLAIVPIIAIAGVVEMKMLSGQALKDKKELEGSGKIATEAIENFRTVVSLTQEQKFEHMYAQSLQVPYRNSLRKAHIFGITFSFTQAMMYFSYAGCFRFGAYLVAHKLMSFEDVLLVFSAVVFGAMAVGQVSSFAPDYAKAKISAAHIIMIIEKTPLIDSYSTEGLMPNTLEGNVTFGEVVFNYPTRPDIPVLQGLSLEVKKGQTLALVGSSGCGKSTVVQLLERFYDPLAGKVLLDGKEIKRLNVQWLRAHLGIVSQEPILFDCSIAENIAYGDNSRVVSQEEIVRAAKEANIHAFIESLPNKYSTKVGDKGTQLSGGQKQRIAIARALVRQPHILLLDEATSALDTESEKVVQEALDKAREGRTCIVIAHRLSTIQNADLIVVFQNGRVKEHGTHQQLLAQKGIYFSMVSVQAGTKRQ
Method in brief: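 Compound at 10 µM pre-incubated 30 min at 37 °C. Calcein AM added from 3.125 µM solution. Fluorescence (ex 485/em 520 nm) read every 60 s for 60 min.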

[2] = molecular target: T1, Broad substrate specificity ATP-binding cassette transporter ABCG2; assay: Inhibition of human ABCG2 expressed in MDCK2 cells assessed as reduction in Hoechst 33342 efflux pre-incubated for 30 mins before Hoechst 33342 addition and measured for 120 mins by microplate reader analysis; format: cell-based
Method in brief: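 Compound dilutions up to 10 µM (from 10 mM DMSO stocks) pre-incubated 30 min at 37 °C. Hoechst 33342 then added from 6 µM solution. Fluorescence (ex 355/em 460 nm) read each 60 s over 120 min.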

[3] = Solubility in pH 7.4 Krebs-HEPES buffer at 10 uM after 2 hrs by UV-visible spectrophotometric analysis; format: physicochemical; details: pH 7.4, 2 h
Method in brief: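 10 µM test solutions prepared from DMSO stocks as for the Hoechst 33342 assay, in Krebs-HEPES pH 7.4. Absorbance at an absorption peak maximum recorded every 120 s for 2 h at room temperature by UV/visible spectrophotometer.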

[4] = molecular target: ATP-dependent translocase ABCB1 (Homo sapiens, UniProt P08183); assay: Inhibition of ABCB1 in human A2780/ADR cells assessed as reduction in calcein AM efflux pre-incubated for 30 mins before calcein AM addition and measured for 60 mins by microplate reader analysis relative to control; format: cell-based
Chain of ATP-dependent translocase ABCB1 (P08183 whole entry): as above

SMILES | IC50 [1] | inhibition at 1 h, 10 µM (ABCB1) | IC50 [2] | solubility [3] | IC50 ([2]; read-out: IC50) | IC50 [4] | IC50 ([1]; read-out: IC50)
c1ccc(C2NCCc3c2[nH]c2ccccc32)cc1 (stereo unspecified) | Not Active | < 25% | Not Active | – | – | – | –
COc1cccc(C2NCCc3c2[nH]c2ccccc32)c1 (stereo unspecified) | Not Active | < 25% | Not Active | – | – | – | –
c1ccc(CN2CCc3c([nH]c4ccccc34)C2c2ccccc2)cc1 (stereo unspecified) | – | < 25% | – | Soluble | > 10000 nM | – | –
COc1ccc(C2c3[nH]c4ccccc4c3CCN2C(=O)c2ccccc2)cc1 (stereo unspecified) | – | > 25% | – | – | 2210 nM | 12000 nM | –
O=C(c1ccccc1)N1CCc2c([nH]c3ccccc23)C1c1ccc(F)c(F)c1 (stereo unspecified) | – | > 25% | – | – | 1100 nM | 8760 nM | 1800 nM
Cc1ccc(C2c3[nH]c4ccccc4c3CCN2C(=O)c2ccccc2)cc1 (stereo unspecified) | – | < 25% | – | – | 1430 nM | – | –
CCn1c2c(c3ccccc31)CCN(C(=O)c1cccc(OC)c1)C2c1ccc(Cl)c(Cl)c1 (stereo unspecified) | – | < 25% | – | Soluble | > 10000 nM | – | –
O=C(c1cccc2ccccc12)N1CCc2c([nH]c3ccccc23)C1c1ccc(Cl)c(Cl)c1 (stereo unspecified) | – | < 25% | – | – | 1320 nM | – | –
O=C(c1ccc(Cl)cc1)N1CCc2c([nH]c3ccccc23)C1c1ccc(Br)cc1 (stereo unspecified) | – | < 25% | – | – | 1780 nM | – | –
COc1ccc(C(=O)N2CCc3c([nH]c4ccccc34)C2c2ccc(C(F)(F)F)cc2)cc1 (stereo unspecified) | – | < 25% | – | Soluble | 1230 nM | – | –
COc1cccc(C2c3[nH]c4ccccc4c3CCN2C(=O)c2ccccc2)c1 (stereo unspecified) | – | > 25% | – | – | 1920 nM | 6220 nM | –
O=C(c1ccc(Cl)cc1)N1CCc2c([nH]c3ccccc23)C1c1ccc(Cl)c(Cl)c1 (stereo unspecified) | – | < 25% | – | – | 1030 nM | – | –
O=C(c1ccccc1)N1CCc2c([nH]c3ccccc23)C1c1cccc(Cl)c1 (stereo unspecified) | – | > 25% | – | – | 869 nM | 22500 nM | 811 nM
N#Cc1cccc(C2c3[nH]c4ccccc4c3CCN2C(=O)c2ccccc2)c1 (stereo unspecified) | – | > 25% | – | – | 2000 nM | 6550 nM | –
COc1ccc(C2c3[nH]c4ccccc4c3CCN2C(=O)c2ccccc2)cc1OC (stereo unspecified) | – | > 25% | – | – | 3620 nM | 7330 nM | –
O=C(c1ccccc1)N1CCc2c([nH]c3ccccc23)C1c1ccc(F)cc1 (stereo unspecified) | – | > 25% | – | – | 1890 nM | 13400 nM | –
COc1ccc(C(=O)N2CCc3c([nH]c4ccccc34)C2c2ccccc2)cc1 (stereo unspecified) | – | > 25% | – | – | 1750 nM | 9550 nM | –
O=C(c1ccc(Cl)cc1)N1CCc2c([nH]c3ccccc23)C1c1ccc(F)c(F)c1 (stereo unspecified) | – | > 25% | – | – | 1260 nM | 23400 nM | –
COc1ccc(C(=O)N2CCc3c([nH]c4ccccc34)C2c2ccc(Cl)c(Cl)c2)cc1OC (stereo unspecified) | – | > 25% | – | – | 698 nM | 14300 nM | –
COc1ccc(C(=O)N2CCc3c([nH]c4ccccc34)C2c2cccc(Cl)c2)cc1 (stereo unspecified) | – | > 25% | – | – | 883 nM | 19200 nM | –
COc1ccc(C(=O)N2CCc3c([nH]c4ccccc34)C2c2ccc(F)c(F)c2)cc1 (stereo unspecified) | – | > 25% | – | – | 805 nM | 8240 nM | –
COc1ccc(C(=O)N2CCc3c([nH]c4ccccc34)C2c2ccc(F)c(F)c2)cc1OC (stereo unspecified) | – | > 25% | – | – | 1100 nM | 2860 nM | –
Clc1ccc(C2c3[nH]c4ccccc4c3CCN2Cc2ccccc2)cc1Cl (stereo unspecified) | – | < 25% | – | Soluble | > 10000 nM | – | –
O=C(c1ccccc1)N1CCc2c([nH]c3ccccc23)C1c1ccccc1F (stereo unspecified) | – | > 25% | – | – | 4490 nM | 11300 nM | –
COc1ccc(C(=O)N2CCc3c([nH]c4ccccc34)C2c2cccc(OC)c2)cc1 (stereo unspecified) | – | > 25% | – | – | 1450 nM | 3380 nM | –
CC(C)CC1c2[nH]c3ccccc3c2CCN1C(=O)c1ccccc1 (stereo unspecified) | – | > 25% | – | – | 2330 nM | 12900 nM | –

From ChEMBL document CHEMBL4477211, “Synthesis and Investigation of Tetrahydro-β-carboline Derivatives as Inhibitors of the Breast Cancer Resistance Protein (ABCG2)” (J Med Chem, 2016)
